Assay outcomes from PubChem.
An excerpt weighted towards active compounds, which were near 10% of everything screened.
WT yeast gro inh: growth inhibition of WT yeast, mitochondrial fusion screen. inhibition, % at 10 µM. AID 1362. 190,000 compounds, 2.1% hits. mitochondrial fusion phenotypic screen, WT strain; in the data active = inhibition above about 58%; tested in S. cerevisiae
Lmaj promast: reduces viability of Leishmania major promastigotes; resazurin fluorescence viability; inhibition, % at 10 µM; 200,000 compounds, 9% hits; AID 1063; in the data active = inhibition above about 50%;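 note: promastigotes grown with compound for 44 hours at 28 °C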
PMI act: increases human mannose-6-phosphate isomerase activity; P34949; purified human PMI, coupled resazurin fluorescence, 20 min; active compounds read high; 1 = vehicle control, 0 substrate-free wells; activation factor at 20 µM; 190,000 compounds, 0.005% hits; AID 1214;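 active = activation factor of 2 or more at 20 µM, relative to plate controls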
Target sequence (P34949 whole entry, looked up): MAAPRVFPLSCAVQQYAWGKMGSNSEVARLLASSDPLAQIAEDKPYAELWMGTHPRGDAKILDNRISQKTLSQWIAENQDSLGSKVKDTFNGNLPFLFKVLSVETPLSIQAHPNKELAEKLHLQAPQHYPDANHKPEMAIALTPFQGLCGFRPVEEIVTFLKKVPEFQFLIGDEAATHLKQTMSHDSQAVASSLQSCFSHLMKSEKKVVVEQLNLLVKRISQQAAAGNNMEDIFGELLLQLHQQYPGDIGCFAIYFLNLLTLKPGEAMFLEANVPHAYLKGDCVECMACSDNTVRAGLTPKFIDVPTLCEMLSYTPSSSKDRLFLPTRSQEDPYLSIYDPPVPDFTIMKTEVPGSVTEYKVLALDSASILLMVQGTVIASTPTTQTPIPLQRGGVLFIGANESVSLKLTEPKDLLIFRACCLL
Diaphorase act: activates diaphorase or chemically reduces, flagging diaphorase assay artifacts; Diaphorase/resazurin coupled assay, resorufin fluorescence, 16 min; active compounds read high; 1 = vehicle wells, 0 = NADH-free wells; AID 1229; activation factor at 20 µM; 190,000 compounds, 0.005% hits;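 active = diaphorase activity raised at least twofold by the compound at 20 µM; inactive = activation factor below 2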
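test system = bacterial diaphorase enzyme (C. kluyveri) | quantity = enzyme 0.07 U/mL final | reagent = NADH substrate 0.114 mM plus resazurin dye 0.1 mM, final | incubation = 16 min enzyme reaction, ambient temperature | buffer or medium = HEPES pH 7.4 buffer with MgCl2 and Tween 20 | signal = fluorescence of resorufin, 544 nm excitation, 590 nm emission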
PMI act hi M6P: activators of human phosphomannose isomerase at near-saturating mannose 6-phosphate; 190,000 compounds, 0.34% hits; activation factor at 20 µM; coupled PMI enzyme assay, resazurin fluorescence, 20 min; active compounds read high; 1 = untreated enzyme, 0 = substrate-free blank; P34949;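 active = activation factor of 2 or more at 20 µM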
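Test system – human PMI in coupled enzyme assay · Timing – 20 min incubation at room temperature · Detection – Diaphorase-driven resazurin-to-resorufin fluorescence, excitation 544, emission 590 nm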
An asterisk follows results filed as active; nt = no result given.

SMILES | WT yeast gro inh | Lmaj promast | PMI act | Diaphorase act | PMI act hi M6P
COc1ccccc1-c1c(C)oc2cc(OCC(=O)OCc3ccccc3)ccc2c1=O | 37 | 87* | 0.8 | 0.8 | 0.8
CC/C(C)=N/Nc1cccc([N+](=O)[O-])c1 | 67* | 96* | 1.4 | 0.9 | 1.7
COc1ccccc1NC(=S)NCCc1c[nH]c2ccccc12 | 9 | 1 | 0.9 | 0.8 | 0.9
Cc1ccc[n+](C(C)C(=O)c2ccc(-c3ccccc3)cc2)c1 (centres undefined) | 13 | 98* | 1 | 0.9 | 1
Cc1ccc(OCc2ccc(C(=O)Nc3c(C)nn(Cc4c(F)c(F)c(F)c(F)c4F)c3C)o2)c([N+](=O)[O-])c1 | 46 | 92* | 0.9 | 0.8 | 0.9
CCOc1cccc(OCCCCN2CCCCC2)c1 | -2 | 97* | 0.9 | 0.8 | 0.9
NC(=O)CCN1CCN(Cc2cn[nH]c2-c2cccc3ccccc23)CC1 | 7 | -3 | 1 | 0.9 | 1
CCOC(=O)c1c(-c2ccccc2Cl)csc1NC(=O)c1cc(S(=O)(=O)N2CCOCC2)ccc1C | 5 | 83* | 0.9 | 0.8 | 0.8
O=C(Nc1ccc(Cl)cc1)c1ccc(Br)cc1F | -1 | 7 | 0.9 | 0.9 | 1
Cc1ccc(N2C(=O)C3C4C=CC(CNC(=S)N5CCN(c6ccccc6)CC5)(O4)C3C2=O)cc1 (centres undefined) | -14 | -4 | 1.2 | 0.8 | 1.3
O=C(C(NS(=O)(=O)c1cccs1)c1ccccc1)N1CCN(c2ccccc2F)CC1 (centres undefined) | 10 | 7 | 0.9 | 1 | 1
Cc1cc(C)n(Cc2n[nH]c(=S)n2Cc2ccccc2)n1 | -2 | -5 | 0.9 | 0.8 | 0.8
COc1ccc(-c2csc(-c3ccc(C(=O)O)cc3)n2)cc1 | 10 | 10 | 1.1 | 1 | 1
Cc1ccc(NC(=O)CNc2ccc(Cl)c(Cl)c2)cc1S(=O)(=O)N(C)C | 40 | 8 | 0.8 | 0.8 | 0.8
COc1cc(CNCCO)cc(Cl)c1OCc1ccccc1Cl | 25 | 99* | 1 | 1 | 1
O=C(N/N=C/c1c(-c2ccccc2)[nH]c2ccccc12)c1cccnc1 | 10 | 32 | 0.9 | 0.7 | 0.9
S=C(NCCCN1CCOCC1)Nc1ccc(Cl)cc1 | -6 | 99* | 0.9 | 0.8 | 1
O=C(NC1CCN(Cc2ccccc2)CC1)c1cncc(Br)c1 | 10 | 67* | 1 | 0.9 | 1
Cc1ccc(-c2nnc(NCc3ccccc3)c3ccccc23)cc1 | -12 | 10 | 0.8 | 0.8 | 0.9
CN(C)c1ccc(C(CNC(=O)c2ccccc2Br)c2c[nH]c3ccccc23)cc1 (centres undefined) | 7 | 94* | 0.9 | 0.8 | 0.7
Cc1ccc2cc(CCNC(=O)c3ccco3)c(=O)[nH]c2c1 | 4 | -7 | 1.1 | 0.9 | 1.1
O=C(Cc1ccccc1)N/N=C/c1ccc([N+](=O)[O-])s1 | 21 | 101* | 1 | 1 | 0.9
COC(=O)[C@@]1(Cc2ccc(OC)cc2)[C@H]2c3cc(C(=O)N4CCCC4)n(CCSCCO)c3C[C@H]2CN1C(=O)c1ccccc1 | -15 | 51* | 0.9 | 0.8 | 0.9
OCCN(Cc1ccccc1)C(=S)Nc1ccc(F)cc1 | 3 | 10 | 0.9 | 1 | 0.9
O=C(Oc1ccc(Br)cc1)c1n[nH]c(=O)c2ccccc12 | -6 | 1 | 1.1 | 1.1 | 1
SMILES | WT yeast gro inh | Lmaj promast | PMI act | Diaphorase act | PMI act hi M6P
O=C(c1ccccc1F)N(Cc1nc2ccccc2c(=O)[nH]1)C1CCCC1 | -11 | -2 | 1 | 1 | 1
CS(=O)(=O)N1CCC(C(=O)Nc2ccc(Cl)c(Cl)c2)CC1 | -7 | 11 | 1 | 1.1 | 1
CC(C)C(Nc1ccc(S(=O)(=O)N2CCOCC2)cc1[N+](=O)[O-])C(=O)O (centres undefined) | -17 | -3 | 1.2 | 1 | 1.2
O=C(CSc1nc2sc3c(c2c(=O)n1-c1ccccc1)CCCC3)NCc1ccco1 | 9 | -2 | 1 | 1 | 1
CC(=O)c1ccc(OCC(C)C)c(CN2CCCCC2)c1 | -14 | 86* | 1.1 | 1 | 1.1
CNC(=O)C(=O)NCC1OCCN1S(=O)(=O)c1ccc2c(c1)OCCO2 (centres undefined) | -7 | -2 | 1 | 0.8 | 1
CSc1nc(C(=O)N2CCc3c([nH]c4ccccc34)C2c2ccccn2)cs1 (centres undefined) | 59* | 13 | 1 | 1 | 1
O=C(N1CCN(Cc2ccc3c(c2)OCO3)CC1)C12CC3CC(CC(C3)C1)C2 | nt | nt | 1 | 0.9 | 1
CC(Cc1cccs1)NC(=O)Nc1ccc(Cl)cc1 (centres undefined) | nt | 33 | 1 | 0.9 | 1
CC(=O)c1c(N2CCN(C)CC2)nc(=S)n(Cc2ccccc2)c1C | -3 | -7 | 1 | 0.9 | 1.1
CC(C)C(=O)NCCc1nc2ccccc2n1CCCOc1ccc(Cl)cc1 | 70* | 9 | 0.9 | 0.8 | 0.9
CC(C)(C)c1ccc(/C=N/NC(=S)Nc2cccnc2)cc1 | 60* | 17 | 1.1 | 1 | 1.1
COc1ccccc1C1(O)CCN(CC(=O)Nc2nc(-c3ccccc3)cs2)CC1 | 21 | 10 | 0.9 | 0.8 | 0.9
COc1cc(CN2CCN(CCc3ccccc3)C(CCO)C2)cc(OC)c1 (centres undefined) | 7 | 64* | 1 | 1 | 1.1
COc1ccccc1-c1nnc(SCC(=O)NCc2cccs2)n1N | -19 | 2 | 1.1 | 1 | 1.1
COc1ccc(CC(=O)Nc2nc(-c3cccc([N+](=O)[O-])c3)cs2)cc1 | 8 | 62* | 1 | 0.9 | 1
COc1ccc(NS(=O)(=O)c2cc(NC(=O)c3cnccn3)ccc2N2CCCC2)cc1 | 9 | 93* | 1 | 0.9 | 1
COc1ccc2c(c1)[nH]c1c(N3CCN(Cc4ccc5c(c4)OCO5)CC3)ncnc12 | 1 | 78* | 0.9 | 1 | 1
Cc1cccc(C)c1NC(=O)CS(=O)CC(=O)NC1CCN(Cc2ccccc2)CC1 (centres undefined) | 4 | -4 | 1 | 0.9 | 1
COC(=O)c1ccc(COc2ccc(/C=N/O)cc2OC)o1 | -13 | 5 | 0.9 | 1.1 | 1
O=C(NCC(c1cccnc1)N1CCOCC1)c1ccco1 (centres undefined) | 71* | 0 | 1 | 0.9 | 1.2
COc1cccc(CN2CCNC(=O)C2CC(=O)N(C)Cc2cnccn2)c1OC (centres undefined) | -10 | -2 | 0.9 | 0.9 | 1
Fc1ccccc1SCc1nnc(-c2ccccc2Br)o1 | 1 | 6 | 0.9 | 0.8 | 1
COc1ccccc1-n1c(=O)[nH]c2c(C(N)=O)nc(CC(C)C)nc21 | 10 | 36 | 0.9 | 0.8 | 0.9
CC(=O)N1N=C(c2ccc(C)cc2)OC1c1cccnc1 (centres undefined) | 8 | -7 | 1 | 1 | 1
CS(=O)(=O)c1ccc(C(=O)OCc2nnc(-c3ccc(Cl)cc3)o2)cc1[N+](=O)[O-] | 20 | -13 | 1.3 | 1 | 1
Cc1[nH]c2ccccc2c1C(c1ccncc1)N1CCN(c2ccc(F)cc2)CC1 (centres undefined) | 3 | 99* | 0.9 | 0.8 | 0.9
CC(C)(C#CCN1CCCCC1)OCCOC(c1ccccc1)c1ccccc1 | 20 | 22 | 1.1 | 1 | 1.2
